Holding throughout (type): ADME, organism-based
Data set [1] is described as follows: Tmax in C57BL/6 mouse plasma at 24.5 mg/kg, sc administered as single dose measured 24 hrs by UPLC-MS/MS analysis. Put shortly:
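Plasma extracted by protein precipitation/phospholipid removal and measured by UPLC-MS/MS (MRM). Parameters by noncompartmental analysis, omitting values outside quantification limits or undetected.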

The nature of data set [2]: Cmax in C57BL/6 mouse brain at 24.5 mg/kg, sc administered as single dose measured 24 hrs by UPLC-MS/MS analysis. Set-up: dose 24.5 mg/kg, route subcutaneous. Put shortly: (§1)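 15 animals dosed, 3 sacrificed at each of 1, 2, 4, 6 and 24 h. Plasma and brain homogenate were extracted and quantified by UPLC-MS/MS. Parameters came from noncompartmental analysis. Values above or below the limit of quantification, or undetected, were omitted. Kp = AUClast brain/plasma.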

A short description of data set [3]: Tmax in C57BL/6 mouse plasma at 24.5 mg/kg, iv administered as single dose measured 24 hrs by UPLC-MS/MS analysis. Put shortly:
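Plasma cleaned by protein precipitation with phospholipid removal, then UPLC-MS/MS in MRM mode. Tmax obtained by noncompartmental analysis.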

Data set [4] can be described thus: Cmax in C57BL/6 mouse plasma at 24.5 mg/kg, po administered as single dose measured 24 hrs by UPLC-MS/MS analysis. More on the design: dose 24.5 mg/kg, route oral. Put shortly:
as §1

Data set [5] is described as follows: Cmax in C57BL/6 mouse plasma at 24.5 mg/kg, iv administered as single dose measured 24 hrs by UPLC-MS/MS analysis. More on the design: dose 24.5 mg/kg, route intravenous. Put shortly:
(§2)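 21 animals dosed at 0 min, 3 sacrificed at each of 0, 5, 15, 30 min, 1, 4 and 24 h. Plasma was extracted by protein precipitation with phospholipid removal. Brain was weighed, bead-homogenised in 50 mM ammonium formate and extracted in acidified organic solvent. Quantified by UPLC-MS/MS (MRM). Brain ng/g taken as ng/mL. Parameters came from noncompartmental analysis. Kp = AUClast brain/plasma.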

Data set [6] can be described thus: Apparent half-life of the terminal disposition phase in C57BL/6 mouse plasma at 24.5 mg/kg, sc administered as single dose measured 24 hrs by UPLC-MS/MS analysis. To be noted: read-out: t1/2 lambda z (converted). Put shortly:
as §1

Data set [7] in a line: AUClast in C57BL/6 mouse brain at 24.5 mg/kg, sc administered as single dose measured 24 hrs by UPLC-MS/MS analysis. More on the design: dose 24.5 mg/kg, time 0 - last, route subcutaneous. Put shortly:
as §1

Data set [8] can be described thus: Apparent half-life of the terminal disposition phase in C57BL/6 mouse plasma at 24.5 mg/kg, iv administered as single dose measured 24 hrs by UPLC-MS/MS analysis. The note with it: read-out: t1/2 lambda z (converted). Put shortly: as §2
Data set [9] in a line: Cmax in C57BL/6 mouse plasma at 24.5 mg/kg, sc administered as single dose measured 24 hrs by UPLC-MS/MS analysis. More on the design: dose 24.5 mg/kg, route subcutaneous. Put shortly:
as §1

Data set [10] in a line: Tmax in C57BL/6 mouse brain at 24.5 mg/kg, sc administered as single dose measured 24 hrs by UPLC-MS/MS analysis. In outline:
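Brain portion homogenised in 50 mM ammonium formate with beads, acidified organic extraction, UPLC-MS/MS. ng/g read as ng/mL. Noncompartmental analysis; values above or below quantification limit, or undetected, excluded.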

Data set [11] in a line: Ratio of AUClast in brain to plasma in C57BL/6 mouse at 24.5 mg/kg, iv administered as single dose measured 24 hrs by UPLC-MS/MS analysis. Put shortly:
as §2

Data set [12] can be described thus: AUClast in C57BL/6 mouse plasma at 23.4 mg/kg, iv administered as single dose measured 24 hrs by UPLC-MS/MS analysis. More on the design: dose 23.4 mg/kg, time 0 - last, route intravenous. In outline:
(§3)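 21 animals dosed at 0 min, 3 killed per time point (0, 5, 15, 30 min, 1, 4, 24 h). Plasma extracted by protein precipitation/phospholipid removal. Brain homogenized in 50 mM ammonium formate, then extracted in acidified organic solvent. Both quantified by UPLC-MS/MS (MRM), brain ng/g taken as ng/mL. Noncompartmental analysis. Kp = AUClast brain/plasma.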

Data set [13] in a line: Cmax in C57BL/6 mouse plasma at 23.4 mg/kg, po administered as single dose measured 24 hrs by UPLC-MS/MS analysis. More on the design: dose 23.4 mg/kg, route oral. In outline: (§4)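 15 animals dosed, 3 killed at each of 1, 2, 4, 6 and 24 h. Plasma and brain homogenate (ammonium formate, acidified organic extraction) assayed by UPLC-MS/MS, brain ng/g taken as ng/mL. Noncompartmental parameters exclude values above/below quantification limit or undetected. Kp = AUClast brain/plasma.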

The nature of data set [14]: AUClast in C57BL/6 mouse brain at 23.4 mg/kg, po administered as single dose measured 24 hrs by UPLC-MS/MS analysis. Set-up: dose 23.4 mg/kg, route oral, time 0 - last. In outline: as §4
A short description of data set [15]: Apparent half-life of the terminal disposition phase in C57BL/6 mouse plasma at 23.4 mg/kg, sc administered as single dose measured 24 hrs by UPLC-MS/MS analysis. The note with it: read-out: t1/2 lambda z (converted). Put shortly: as §4
A short description of data set [16]: AUClast in C57BL/6 mouse plasma at 23.4 mg/kg, sc administered as single dose measured 24 hrs by UPLC-MS/MS analysis. More on the design: dose 23.4 mg/kg, time 0 - last, route subcutaneous. In outline:
as §4

The nature of data set [17]: Tmax in C57BL/6 mouse brain at 23.4 mg/kg, iv administered as single dose measured 24 hrs by UPLC-MS/MS analysis. In outline: as §3
A short description of data set [18]: Cmax in C57BL/6 mouse brain at 23.4 mg/kg, sc administered as single dose measured 24 hrs by UPLC-MS/MS analysis. More on the design: dose 23.4 mg/kg, route subcutaneous. In outline:
as §4

The nature of data set [19]: Apparent half-life of the terminal disposition phase in C57BL/6 mouse brain at 23.4 mg/kg, iv administered as single dose measured 24 hrs by UPLC-MS/MS analysis. The note with it: read-out: t1/2 lambda z (converted). Put shortly:
as §3

The nature of data set [20]: Tmax in C57BL/6 mouse plasma at 23.4 mg/kg, sc administered as single dose measured 24 hrs by UPLC-MS/MS analysis. Put shortly: as §4
The nature of data set [21]: Tmax in C57BL/6 mouse plasma at 23.4 mg/kg, iv administered as single dose measured 24 hrs by UPLC-MS/MS analysis. Put shortly:
as §3

Data set [22] in a line: Tmax in C57BL/6 mouse brain at 23.4 mg/kg, sc administered as single dose measured 24 hrs by UPLC-MS/MS analysis. Put shortly: as §4
Data set [23] in a line: AUClast in C57BL/6 mouse plasma at 23.4 mg/kg, po administered as single dose measured 24 hrs by UPLC-MS/MS analysis. Set-up: dose 23.4 mg/kg, time 0 - last, route oral. Put shortly: as §4

In general, Tmax refers to the time at which the peak concentration occurs. One may read the Cmax as the maximum level reached in the sampled fluid or tissue. The AUC(0-t) is the area under the concentration-time curve up to a stated or last time point. By Kp is commonly meant the ratio of the level in a tissue or fluid to that in plasma or blood.

Consider `C[C@H](Cc1ccc(OCc2ccc(Br)c(Cl)c2)cc1)N(C)CC(=O)O`, for which the time of peak concentration (Tmax) in [1] worked out at 2 h; in data set [3], 5 min; in data set [10], 6 h. The Cmax in data set [2] came to 806 ng/mL; in data set [4] it was 8530 ng/mL; in [5], 16700 ng/mL; in [9], 7110 ng/mL. For the same molecule, the half-life is 4.81 h in data set [6] and 3.93 h in [8]. In addition, the exposure AUC(0-t) at 24 h in [7] is 12900 ng·h/mL. In addition, the concentration ratio (Kp) at 24 h in [11] stood at 0.11.
Consider `CN(CC(=O)O)[C@H](CC#N)Cc1ccc(OCc2ccc(Cl)c(Cl)c2)cc1`, for which the AUC(0-t) at 24 h in data set [12] worked out at 39100 ng·h/mL; in data set [14] it was 116 ng·h/mL; in data set [16] it was 35100 ng·h/mL; in data set [23], 73000 ng·h/mL. The Cmax in data set [13] was determined as 16800 ng/mL; in [18], 91.3 ng/mL. Moreover, the half-life in data set [15] was 3.62 h; in data set [19], 0.65 h. Also, the Tmax is 5 min in data set [17], 1 h in data set [20], 5 min in [21] and 1 h in [22].

Source of the values: ChEMBL document CHEMBL4229446, “Development of Novel Monoamine Oxidase-B (MAO-B) Inhibitors with Reduced Blood-Brain Barrier Permeability for the Potential Management of Noncentral Nervous System (CNS) Diseases” (J Med Chem, 2018).
